From PubChem BioAssay
HIV Env fusion: inhibitors of HIV-1 Env-driven cell-cell fusion, primary screen, HeLa-JRFL effector, CEM21 target cells, luciferase; 360,000 compounds, 1.1% hits; inhibition, % at 12.3 µM;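 active = mean replicate inhibition score of at least 50 and every replicate individually at or above 50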;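 also: 0% = plate neutral controls and 100% = maraviroc near 300 nM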
GSIS activator: GLuc luminescence reporter in INS-1E cells, primary screen for activators of glucose-dependent secretion of insulin | INS-1E GLuc reporter insulin secretion, 2-3 h | activation, % at 16.6 µM | 370,000 compounds, 0.61% hits;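 active = lowest replicate activation of at least 40%, so every replicate reaches that level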;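 also: 0% = median of neutral control wells and 100% = median of IBMX positive control wells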
CDK5 p35 inh: inhibitors of human CDK5/p35 kinase, primary screen, biochemical, single concentration; Cyclin-dependent kinase 5 (Homo sapiens) + Cyclin-dependent kinase 5 activator 1 (Homo …; Recombinant CDK5/p35, ADP-Glo luminescence, 60 min; inhibition, % at 10 µM; 330,000 compounds, 0.01% hits;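 active = highest replicate inhibition of at least 50% and at least 75% of replicates reaching 50%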;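 also: plate controls were DMSO neutral control for no effect and GW8510 at 10 µM for full effect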
PAX8 reporter: inhibitors of PAX8-driven TPO luciferase reporter, primary screen, RMG-I cells, single concentration | SteadyGlo, 24 h | inhibition, % at 12.6 µM | 360,000 compounds, 1.2% hits;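 active = mean replicate inhibition at least 60% with every replicate also reaching 60%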;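 also: luciferase light reporting Pax8 driven TPO promoter activity; plate controls were median of neutral control wells for no effect and mitoxantrone controls for full effect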
dFosB activator: activators of delta FosB homodimer, primary screen, biochemical, fluorescence polarization, TAMRA-CDK5 oligo, single point; AID 493131, 2011; purified delta FosB; percent of positive-control signal above neutral wells; 340,000 compounds, 0.99% hits; Protein FosB (Mus musculus), P13346; activation, % at 25 µM;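 active = mean activation above about 17%, with every replicate also reaching it, limit read from the data, passing the limit was not always enough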
Target sequence (P13346 whole entry, looked up): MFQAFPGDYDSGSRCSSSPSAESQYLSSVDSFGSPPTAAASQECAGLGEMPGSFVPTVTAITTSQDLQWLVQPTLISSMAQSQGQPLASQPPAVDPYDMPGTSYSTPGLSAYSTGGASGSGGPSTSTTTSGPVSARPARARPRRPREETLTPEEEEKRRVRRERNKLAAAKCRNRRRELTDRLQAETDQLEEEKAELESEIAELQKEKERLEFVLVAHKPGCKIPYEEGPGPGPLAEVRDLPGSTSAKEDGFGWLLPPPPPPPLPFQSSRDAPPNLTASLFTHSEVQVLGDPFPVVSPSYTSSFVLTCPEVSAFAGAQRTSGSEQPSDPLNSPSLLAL
Cneo AK release: Cryptococcus neoformans cell lysis inducers, primary screen, AK release luminescence, single concentration | C. neoformans lysis, adenylate kinase release luminescence, 4 h; normalised: neutral wells 0, clomiphene wells 100 | lysis activity, % at 15 µM | 360,000 compounds, 0.2% hits | AID 651654, 2012;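 active = mean lysis activity across replicates of at least 80%, whatever share of replicates individually reach that level; inactive = mean lysis activity below 80%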
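Material: C. neoformans cells | Amount: Yeast cell density of 5 × 10^6 cells/mL | Medium: Fresh YPD growth medium | Dosing: Single dose | Times: Static 4 h at 37 °C with compound, 1 h detection | Detection: AK luminescence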
The depositor's hits bear a star; ! = not confirmed by another sample; [ ] = another dose, or the depositor's remark. Rows were chosen to be rich in hits. Some 2.9% of all compounds tested hit in one or more screens of this group.

How did CCCCn1c(=O)[nH]c(=O)c2c1nc(Cn1ncc(Cl)c(Cl)c1=O)n2CCC do in these assays?
HIV Env fusion: -112; GSIS activator: 111; CDK5 p35 inh: 0; PAX8 reporter: 97*; dFosB activator: -11; Cneo AK release: -1

What do the screens show for `CN1C2=C(C#N)C(c3ccccc3)(C(F)(F)F)NC(=O)N2c2ccccc21` (configuration not stated)?
HIV Env fusion: -33; GSIS activator: 9; CDK5 p35 inh: 0; dFosB activator: -3; Cneo AK release: -2

What do the screens show for `c1ccc2c(c1)nc(N1CCCCC1)c1ccccc12`?
HIV Env fusion: -62; CDK5 p35 inh: -1; PAX8 reporter: 3; dFosB activator: -9

Results for CCOC(=O)c1c(S(=O)(=O)NCCc2ccc(OC)c(OC)c2)c(C)n(C)c1C ?
HIV Env fusion: 5; GSIS activator: 51*; CDK5 p35 inh: -2; PAX8 reporter: -15; dFosB activator: -3; Cneo AK release: -16

What do the screens show for `COC(=O)C[C@@H]1CC[C@H]2[C@@H](COc3ccc(NS(=O)(=O)c4ccc(C)cc4)cc3C(=O)N2C)O1`?
HIV Env fusion: 11[16.7 µM]; GSIS activator: -2; PAX8 reporter: -5; Cneo AK release: 4

Results for CC1CC1C(=O)Nc1cc(C(F)(F)F)ccc1N1CCOCC1 (configuration not stated) ?
HIV Env fusion: 6; GSIS activator: 48*; CDK5 p35 inh: -2; PAX8 reporter: 12; dFosB activator: 4; Cneo AK release: 0

How did CCN(CC)c1ccc2nc3ccc(N)cc3[n+](-c3ccccc3)c2c1 do in these assays?
HIV Env fusion: 72*; GSIS activator: -75; CDK5 p35 inh: 20; dFosB activator: -244; Cneo AK release: -6

How did OCCCNc1ncnc2scc(-c3ccc(Cl)cc3)c12 do in these assays?
HIV Env fusion: 62*; GSIS activator: 90*; CDK5 p35 inh: 2; PAX8 reporter: -3; dFosB activator: -6; Cneo AK release: -5

How did CCCCC(=O)NC(c1ccc(N(CC)CC)cc1)c1ccc2cccnc2c1O (configuration not stated) do in these assays?
HIV Env fusion: -265; CDK5 p35 inh: 2; PAX8 reporter: 93*; dFosB activator: 0; Cneo AK release: 3

What do the screens show for `Cc1ccc(C)c(Cn2c(C(=O)OC(C)C)cc3c2ccn3C)c1`?
HIV Env fusion: 30; CDK5 p35 inh: -1; PAX8 reporter: 12; dFosB activator: 1; Cneo AK release: 0

What do the screens show for `C[C@]12C(=O)N(c3ccccc3)C(=O)N1[C@@H]1c3ccccc3OC[C@@H]1[C@H]2c1ccccc1`?
HIV Env fusion: -7; GSIS activator: 6; CDK5 p35 inh: -1; PAX8 reporter: -14; dFosB activator: 1; Cneo AK release: -1

How did C[C@@H]1CN([C@H](C)CO)C(=O)Cc2cc(NC(=O)Cn3cnnn3)ccc2O[C@@H]1CN(C)C do in these assays?
HIV Env fusion: 7[16.7 µM]; GSIS activator: 5; PAX8 reporter: -5; Cneo AK release: -12

Results for C[C@@H]1CCCCO[C@H](CN(C)Cc2ccc(C(F)(F)F)cc2)[C@H](C)CN([C@@H](C)CO)C(=O)c2cc(NC(=O)CCC(F)(F)F)ccc2O1 ?
HIV Env fusion: 23[16.7 µM]; GSIS activator: -13; PAX8 reporter: 17; Cneo AK release: 5

Results for C[C@H](CO)N1C[C@H](C)[C@H](CN(C)C(=O)c2ccc3c(c2)OCO3)Oc2cc(C#Cc3ccccc3F)ccc2S1(=O)=O ?
HIV Env fusion: 40[16.7 µM]; GSIS activator: -13; PAX8 reporter: 56; Cneo AK release: -2

What do the screens show for `O=C(C[C@H]1CC[C@H]2[C@@H](COC[C@@H](O)CN2Cc2ccc(Oc3ccccc3)cc2)O1)N1CCc2ccccc2C1`?
HIV Env fusion: 5[16.7 µM]; GSIS activator: -19; PAX8 reporter: 105*; Cneo AK release: 4

How did C[C@@H]1CN([C@H](C)CO)C(=O)c2cc(NS(=O)(=O)c3ccccc3)ccc2O[C@H]1CN(C)S(C)(=O)=O do in these assays?
GSIS activator: 3; Cneo AK release: -2

What do the screens show for `C[C@@]12C(=O)N(CC3CCCO3)CC(=O)N1[C@H]1c3cc(Cl)ccc3OC[C@@H]1[C@@H]2c1ccccc1` (some centres not stated)?
HIV Env fusion: 80*; GSIS activator: -42; CDK5 p35 inh: 0; PAX8 reporter: -35; dFosB activator: -4; Cneo AK release: 2

Results for CCOC(=O)C1=C(C(=O)OCC)C2N(Cc3ccc(C(F)(F)F)cc3)c3ccccc3[C@@]23C[C@@H](C(=O)OC)N(S(=O)(=O)c2cccs2)C3=N1 (some centres not stated) ?
HIV Env fusion: inconclusive; PAX8 reporter: 8

Results for Cc1cc(O)c(C(C)C)cc1NC(=O)c1ccccc1Cl ?
PAX8 reporter: 70*; dFosB activator: -4; Cneo AK release: -2

What do the screens show for `C[C@@H]1CN([C@@H](C)CO)C(=O)c2cccc(NS(=O)(=O)c3cccs3)c2O[C@@H]1CN(C)Cc1ccc(C(F)(F)F)cc1`?
HIV Env fusion: 68*[16.7 µM]; GSIS activator: -39; PAX8 reporter: 1; Cneo AK release: 4

How did C[C@@H]1CN([C@H](C)CO)C(=O)c2cc(NC(=O)Cn3cnnn3)ccc2O[C@H]1CN(C)S(=O)(=O)c1ccccc1 do in these assays?
HIV Env fusion: 4[16.7 µM]; GSIS activator: 2

Results for C[C@@H]1CN([C@@H](C)CO)C(=O)c2c(c3ccccc3n2C)-c2ccccc2CO[C@@H]1CN(C)Cc1cccc(C(F)(F)F)c1 ?
GSIS activator: 6; PAX8 reporter: 56

Results for O=c1c2sccc2n(Cc2cccc(F)c2)c(=O)n1-c1ccc(F)cc1 ?
GSIS activator: 46*; dFosB activator: -1

Results for O=C(NC1CCCCC1)c1cccnc1Sc1ccccc1 ?
HIV Env fusion: -2; GSIS activator: 62*; CDK5 p35 inh: 1; PAX8 reporter: -24; dFosB activator: -5

What do the screens show for `CCCC(=O)NC1CCc2cc(OC)c(OC)c(OC)c2-c2ccc(OC)c(=O)cc21` (configuration not stated)?
HIV Env fusion: -170; GSIS activator: 9; CDK5 p35 inh: 2; PAX8 reporter: 78*; dFosB activator: -2
